# ChEMBL document CHEMBL5046283, “Design, Synthesis, and Biological Evaluation of the First Inhibitors of Oncogenic CHD1L” (J Med Chem, 2022)
# Active and inactive are the calls of the source. The rule behind the calls is not given here.
# Assays:
# SW-620 [1] = assay: Inhibition of cell stemness in human SW-620 M-phenotype cells assessed as reduction in colony formation; type: functional, cell-based
# Method in brief: (§1)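 M-Phenotype cells plated at 200 (SW620) or 75 (HCT116) cells/well and treated continuously. Medium and drug replenished every three days over 7–10 days of growth. Colonies imaged by high-content imaging and counted. Duplicate experiments with triplicate technical replicates.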
# [2] = Inhibition of CHD1L-mediated TCF transcription in human HCT-116 M-phenotype cells incubated for 24 hrs by TOPflash luciferase reporter assay; type: cell-based; conditions: HCT-116, 24 h
# Method in brief: (§2)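 M-Phenotype cells seeded at 20,000 (SW620) or 10,000 (HCT116) cells/well and transiently transfected with TOPflash for 72 h. Treated for 24 h. Luminescence read with One-Glo after PBS wash, normalised to total protein by BCA on a parallel plate.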
# [3] = Cytotoxicty against CRC102 patient-derived tumor organoid assessed as reduction in cell viability incubated for 72 hrs by CellTiter Glo assay; type: functional, tissue-based; conditions: Homo sapiens, Colon cancer organoid
# Method in brief: (§3)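 Patient cells washed with PBS, digested with TrypLE and passed through a 100 μm strainer. Seeded at 5,000 cells/well with 2% Matrigel and left 72 h to self-assemble as organoids, then dosed for 72 h. CellTiter Glo 3D added 1:1, 45 min at room temperature with shaking, luminescence read. Normalised to 0.5% DMSO; triplicate experiments, technical n = 3.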
# HCT-116 [4] = assay: Inhibition of cell stemness in human HCT-116 M-phenotype cells assessed as reduction in colony formation; type: functional, cell-based; method in brief: as §1
# [5] = Induction of mesenchymal-epithelial transition in human HCT-116 M-phenotype tumor organoid assessed as downregulation of vimentin expression by fluorescence analysis; type: functional, cell-based
# Method in brief: (§4)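 M-Phenotype organoids carry a dual reporter (VimPro-GFP, EcadPro-RFP). Dose-response over a 72 h treatment; vimentin promoter activity read as GFP fluorescence by 3D high-content imaging and normalised. Duplicate experiments.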
# [6] = Cytotoxicty against CRC042 patient-derived tumor organoids assessed as reduction in cell viability incubated for 72 hrs by CellTiter Glo assay; type: functional; conditions: Homo sapiens, Neoplasm; method in brief: as §3
# HCT-116 [7] = assay: Cytotoxicity against human HCT-116 M-phenotype tumor organoid assessed as reduction in cell viability incubated for 72 hrs by CellTiter Glo assay; type: functional, cell-based; conditions: HCT-116, 72 h
# Method in brief: (§5)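 Isolated M-Phenotype cells plated at 2,000 cells/well in ultra-low-attachment round-bottom wells, centrifuged to aggregate, then given 2% Matrigel final. Grown 72 h at 37 °C/5% CO2 to form organoids, then dosed for 72 h. CellTiter Glo 3D added 1:1, shaken 45 min at room temperature, luminescence read. Normalised to 0.5% DMSO vehicle; triplicate experiments, technical n = 3.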
# [8] = Toxicity in athymic nude mouse xenografted with human SW-620 cells assessed as change in body weight at 75 to 125 mg/kg, po measured after 28 days; type: organism-based; conditions: in vivo, dose 75-125 mg/kg, time 28 day
# Method in brief: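 Female athymic nude mice (8 weeks old) bearing subcutaneous SW620 EMT dual-reporter M-Phenotype flank xenografts. Dosed by oral gavage at 75 or 125 mg/kg, or vehicle (10% DMSO, 90% PEG 400), once daily, 5 days/week, for 28–31 days. Body weight recorded twice weekly.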
# SW-620 [9] = assay: Cytotoxicity against human SW-620 M-phenotype tumor organoid assessed as reduction in cell viability incubated for 72 hrs by CellTiter Glo assay; type: functional, cell-based; conditions: SW-620, 72 h; method in brief: as §5
# [10] = Inhibition of recombinant catalytic CHD1L (unknown origin) preincubated for 10 mins followed by ATP addition measured after 1 hr by plate reader analysis; parameters: species or system Homo sapiens
# Method in brief: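 800 nM catalytic CHD1L and 200 nM mononucleosome preincubated with inhibitor for 10 min at 37 °C in 50 mM Tris pH 7.5, 50 mM NaCl, 5 mM MgCl2, 2 mM DTT, 5% glycerol. Reaction started with 10 μM ATP, 1 h at 37 °C. Phosphate sensor added (500 nM), fluorescence read at ex 430/em 450. No-enzyme background; normalised to DMSO; triplicate.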
# [11] = Induction of mesenchymal-epithelial transition in human SW-620 M-phenotype tumor organoid assessed as downregulation of vimentin expression by fluorescence analysis; type: functional, cell-based; method in brief: as §4
# [12] = Inhibition of CHD1L-mediated TCF transcription in human SW-620 M-phenotype cells incubated for 24 hrs by TOPflash luciferase reporter assay; type: cell-based; conditions: SW-620, 24 h; method in brief: as §2
# SW-620 [13] = assay: Cytotoxicity against human SW-620 tumor organoid assessed as reduction in cell viability incubated for 72 hrs by CellTiter Glo assay; type: functional, cell-based; conditions: SW-620, 72 h
# SW-620 [14] = assay: Antitumor activity against human SW-620 cells xenografted in athymic nude mouse assessed as decrease in tumor volume at 75 to 125 mg/kg, po measured after 20 to 28 days by caliper method; type: functional, organism-based; conditions: dose 75-125 mg/kg, time 20-28 day
# Method in brief: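 SW620 EMT dual-reporter M-Phenotype cells, 2 × 10^6 cells/100 μL in 1:1 Matrigel:RPMI 1640, injected subcutaneously into each flank of female athymic nude mice (8 weeks old). Randomised at day 5 to vehicle (10% DMSO, 90% PEG 400), 75 or 125 mg/kg. Oral gavage once daily, 5 days/week, for 28–31 days. Caliper tumour volume twice weekly by 4/3*[…]*(L/2)*(W/2)*(H/2).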
SMILES,IC50 (SW-620 [1]) [µM],IC50 [2] [µM],IC50 (HCT-116 [4]) [µM],IC50 [5] [µM],IC50 [10] [µM],IC50 [11] [µM],IC50 [12] [µM],IC50 [3] [µM],IC50 [6] [µM],IC50 (HCT-116 [7]) [µM],Activity [8],IC50 (SW-620 [9]) [µM],IC50 (SW-620 [13]) [µM],Activity (SW-620 [14])
Cc1cc(Nc2ccc(NC(=O)Cc3cc(Br)cs3)cc2)nc(N2CCCC2)n1,1.6,8.7,0.8,5,3.3,3.3,12,8.3,4.2,4.3,Non-Toxic,2.6,2.6,Active
Cc1cc(Nc2ccc(NC(=O)Cc3c[nH]c4cc(Cl)ccc34)cc2)nc(N2CCCC2)n1,0.5,4.2,0.4,2.5,12,1.8,9.6,8.2,3.4,2.3,–,2,1.4,–
Cc1cc(Nc2ccc(NC(=O)Cc3cccs3)cc2)nc(N2CCCC2)n1,–,38,3.2,13,4,10,43,21,16,9.4,–,8.7,4.6,–
Cc1cc(Nc2ccc(NC(=O)Cc3c(C)[nH]c4ccccc34)cc2)nc(N2CCCC2)n1,1.6,6.9,0.9,2.7,16,1.7,6.4,11,4,2.2,–,2.3,1.6,–

# Now from value to compound, other results behind:
IC50 (SW-620 [1]) [µM],IC50 [2] [µM],IC50 (HCT-116 [4]) [µM],IC50 [5] [µM],IC50 [10] [µM],IC50 [11] [µM],IC50 [12] [µM],SMILES,IC50 [3] [µM],IC50 [6] [µM],IC50 (HCT-116 [7]) [µM],Activity [8],IC50 (SW-620 [9]) [µM],IC50 (SW-620 [13]) [µM],Activity (SW-620 [14])
1.1,6.9,0.9,1.9,3.3,1.5,11,Cc1cc(Nc2ccc(NC(=O)Cc3c[nH]c4ccccc34)cc2)nc(N2CCCC2)n1,9,6.2,1.4,–,1.1,–,–
0.7,5.5,0.5,2.6,2.9,1.8,2.2,Cc1cc(Nc2ccc(NC(=O)Cc3cccc4ccccc34)cc2)nc(N2CCCC2)n1,5.3,3.1,2.3,–,–,–,–
0.3,4.9,0.2,2.6,12,1.3,4.9,Cc1cc(Nc2ccc(NC(=O)Cc3cc(Cl)nc4ccccc34)cc2)nc(N2CCCC2)n1,3.5,3.1,2.2,–,1.3,2.4,–
